Experimental data from ChEMBL document CHEMBL2010803, “Novel NSAID 1-acyl-4-cycloalkyl/arylsemicarbazides and 1-acyl-5-benzyloxy/hydroxy carbamoylcarbazides as potential anticancer agents and antioxidants” (Eur J Med Chem, 2012).
pIC50: −log10 of the molar value. Active and inactive are the calls of the source. No cut-off for these calls is given here.

Experiments:
[1] = system: Influenza B virus; assay: Antiviral activity against Influenza B virus infected in MDCK cells assessed as inhibition of virus-induced cytopathic effect at 0.32 to 100 uM; type: functional, organism-based
Procedure, shortened: (§1)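 Confluent MDCK monolayers were infected in the presence of the compound at 100, 40, 8, 1.6 and 0.32 μM. Viral cytopathicity was scored once it was complete in untreated infected control cultures.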

[2] = system: Mammalian orthoreovirus 1; assay: Antiviral activity against Reovirus-1 infected in african green monkey Vero cells assessed as inhibition of virus-induced cytopathic effect at 0.32 to 100 uM; type: functional, organism-based
Procedure, shortened: (§2)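 Confluent cell cultures were infected with 100 CCID50 of virus in the presence of test compound at 100, 40, 8, 1.6 and 0.32 μM. Cytopathic effect was scored once it was complete in untreated infected controls.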

[3] = system: Influenza A virus; assay: Antiviral activity against Influenza A virus H3N2 infected in MDCK cells assessed as inhibition of virus-induced cytopathic effect at 0.32 to 100 uM; type: functional, organism-based; procedure, shortened: as §1
[4] = system: MCF7; assay: Selectivity ratio of IC50 for human HaCaT cells to IC50 for human MCF7 cells
[5] = system: Coxsackievirus B4; assay: Antiviral activity against Coxsackievirus B4 infected in human cervix carcinoma cells assessed as inhibition of virus-induced cytopathic effect at 0.32 to 100 uM; type: functional, organism-based; procedure, shortened: as §2
[6] = system: Human respirovirus 3; assay: Antiviral activity against Parainfluenza virus 3 infected in african green monkey Vero cells assessed as inhibition of virus-induced cytopathic effect at 0.32 to 100 uM; type: functional, organism-based; procedure, shortened: as §2
[7] = system: HaCaT; assay: Selectivity ratio of IC50 for human HaCaT cells to IC50 for human CEM cells
[8] = system: Punta Toro virus; assay: Antiviral activity against Punta Toro virus infected in african green monkey Vero cells assessed as inhibition of virus-induced cytopathic effect at 0.32 to 100 uM; type: functional, organism-based; procedure, shortened: as §2
[9] = system: Sindbis virus; assay: Antiviral activity against Sindbis virus infected in african green monkey Vero cells assessed as inhibition of virus-induced cytopathic effect at 0.32 to 100 uM; type: functional, organism-based; procedure, shortened: as §2
[10] = system: NCI-H460; assay: Cytostatic activity against human NCI-H460 cells after 72 hrs by MTT assay; type: functional, cell-based; conditions: NCI-H460, 72 h
Procedure, shortened: (§3)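 Monolayers in DMEM with 10% FBS, 2 mM L-glutamine and penicillin/streptomycin, 37 °C, 5% CO2. Seeded at 1–3 × 10^4 cells/ml, then compound added in tenfold dilutions (10⁻⁸–10⁻⁴ M) for 72 h. MTT read at 570 nm; percent growth taken against time-zero and untreated controls. IC50 by linear regression; quadruplicate, at least two experiments.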

[11] = system: Vaccinia virus; assay: Antiviral activity against Vaccinia virus infected in human lung fibroblast assessed as inhibition of virus-induced cytopathic effect at 0.32 to 100 uM; type: functional, organism-based; conditions: Orthopoxvirus vaccinia
[12] = system: HaCaT; assay: Selectivity ratio of IC50 for human HaCaT cells to IC50 for human HCT116 cells
[13] = system: Respiratory syncytial virus; assay: Antiviral activity against RSV infected in human cervix carcinoma cells assessed as inhibition of virus-induced cytopathic effect at 0.32 to 100 uM; type: functional, organism-based; procedure, shortened: as §2
[14] = system: L1210; assay: Cytostatic activity against mouse L1210 cells after 2 days by coulter counter analysis; type: functional, cell-based; conditions: L1210, 48 h
Procedure, shortened: (§4)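 300,000–500,000 cells/ml mixed 1:1 with compound dilutions and incubated at 37 °C for 2 days (L1210) or 3 days (CEM, HeLa). Cell number counted with a Coulter counter; HeLa trypsinized before counting.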

[15] = system: Human alphaherpesvirus 2; assay: Antiviral activity against HSV2 G infected in human lung fibroblast assessed as inhibition of virus-induced cytopathic effect at 0.32 to 100 uM; type: functional, organism-based; conditions: strain G; procedure, shortened: as §2
[16] = Inhibition of soybean LOX assessed as conversion of sodium linoleate to 13- hydroperoxylinoleic acid; design: species or system Glycine max
[17] = system: Human alphaherpesvirus 1; assay: Antiviral activity against HSV1 KOS infected in human lung fibroblast assessed as inhibition of virus-induced cytopathic effect at 0.32 to 100 uM; type: functional, organism-based; procedure, shortened: as §2
[18] = system: Radical scavenging activity; assay: Antioxidant activity assessed as DPPH free radical scavenging activity at 100 uM after 20 mins by spectrophotometric analysis; type: functional
Procedure, shortened: (§5)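 0.05 mM DPPH in absolute ethanol mixed with an equal volume of compound in DMSO (final 100 μM). Shaken and left 20 or 60 min, then absorbance read at 517 nm and percent activity calculated. Three replicates, averaged.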

[19] = system: Felid alphaherpesvirus 1; assay: Antiviral activity against Feline herpesvirus infected in feline CRFK cells assessed as inhibition of virus-induced cytopathic effect at 0.32 to 100 uM; type: functional, organism-based; procedure, shortened: as §2
[20] = system: CCRF-CEM; assay: Cytostatic activity against human CEM cells after 3 days by coulter counter analysis; type: functional, cell-based; conditions: 72 h; procedure, shortened: as §4
[21] = system: MCF7; assay: Cytostatic activity against human MCF7 cells after 72 hrs by MTT assay; type: functional, cell-based; conditions: MCF7, 72 h; procedure, shortened: as §3
[22] = system: Radical scavenging activity; assay: Antioxidant activity assessed as DPPH free radical scavenging activity at 100 uM after 60 mins by spectrophotometric analysis; type: functional; procedure, shortened: as §5
[23] = system: Vesicular stomatitis virus; assay: Antiviral activity against VSV infected in human lung fibroblast assessed as inhibition of virus-induced cytopathic effect at 0.32 to 100 uM; type: functional, organism-based
[24] = system: L1210; assay: Selectivity ratio of IC50 for human HaCaT cells to IC50 for mouse L1210 cells
[25] = system: Influenza A virus; assay: Antiviral activity against Influenza A virus H1N1 infected in MDCK cells assessed as inhibition of virus-induced cytopathic effect at 0.32 to 100 uM; type: functional, organism-based; procedure, shortened: as §1
[26] = system: HeLa; assay: Selectivity ratio of IC50 for human HaCaT cells to IC50 for human HeLa cells
[27] = system: HCT-116; assay: Cytostatic activity against human HCT116 cells after 72 hrs by MTT assay; type: functional, cell-based; conditions: HCT-116, 72 h; procedure, shortened: as §3
[28] = system: Coxsackievirus B4; assay: Antiviral activity against Coxsackievirus B4 infected in african green monkey Vero cells assessed as inhibition of virus-induced cytopathic effect at 0.32 to 100 uM; type: functional, organism-based; procedure, shortened: as §2
[29] = system: Human immunodeficiency virus 2; assay: Antiviral activity against HIV2 ROD infected in human CEM cells assessed as inhibition of virus-induced CEM giant cell formation at 0.32 to 100 uM after 4 days; type: functional, organism-based; conditions: ISOLATE ROD, CCRF-CEM
Procedure, shortened: (§6)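 CEM cells (~3 × 10^5 cells/cm³) exposed to 100 CCID50/ml of virus and seeded into wells holding compound dilutions. Incubated 4 days at 37 °C, then giant cell formation examined microscopically.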

[30] = system: HaCaT; assay: Cytostatic activity against human HaCaT cells after 72 hrs by MTT assay; type: ADME, cell-based; procedure, shortened: as §3
[31] = system: HeLa; assay: Cytostatic activity against human HeLa cells after 3 days by coulter counter analysis; type: functional, cell-based; conditions: 72 h; procedure, shortened: as §4
[32] = system: Glycine max; assay: Inhibition of soybean LOX assessed as conversion of sodium linoleate to 13- hydroperoxylinoleic acid at 100 uM
[33] = system: NCI-H460; assay: Selectivity ratio of IC50 for human HaCaT cells to IC50 for human NCI-H460 cells
[34] = system: Feline coronavirus; assay: Antiviral activity against Feline coronavirus infected in feline CRFK cells assessed as inhibition of virus-induced cytopathic effect at 0.32 to 100 uM; type: functional, organism-based; procedure, shortened: as §2
[35] = Antioxidant activity assessed as inhibition of AAPH-induced linoleic acid lipid peroxidation by measuring conjugated diene hydroperoxide level; type: functional; design: concentration or dose not given beside the values; conditions: dose or concentration not given here
Procedure, shortened: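 Linoleic acid sodium salt (10 μL of 16 mM) in 0.05 M phosphate buffer pH 7.4 at 37 °C. Oxidation started under air with 50 μL of 40 mM AAPH. Conjugated diene hydroperoxide formation followed as absorbance rise at 234 nm; control contains the same DMSO level. At least triplicate.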

[36] = system: Human immunodeficiency virus 1; assay: Antiviral activity against HIV1 3B infected in human CEM cells assessed as inhibition of virus-induced CEM giant cell formation at 0.32 to 100 uM after 4 days; type: functional, organism-based; conditions: CCRF-CEM; procedure, shortened: as §6
[37] = system: Vesicular stomatitis virus; assay: Antiviral activity against Vesicular stomatitis virus infected in human cervix carcinoma cells assessed as inhibition of virus-induced cytopathic effect at 0.32 to 100 uM; type: functional, organism-based
Procedure, shortened: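 Confluent human cervix carcinoma (HeLa) cultures received 100 CCID50 of VSV together with the compound at 100, 40, 8, 1.6 or 0.32 μM. Cytopathicity was read at the point of full CPE in infected, untreated control wells.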

| Structure (SMILES) | inhibition [1] | inhibition [2] | inhibition [3] | Ratio IC50 [4] | inhibition [5] | inhibition [6] | Ratio IC50 [7] | inhibition [8] | inhibition [9] | pIC50 [10] | inhibition [11] | Ratio IC50 [12] | inhibition [13] | pIC50 [14] | inhibition [15] | pIC50 [16] | inhibition [17] | Activity [18] [%] | inhibition [19] | pIC50 [20] | other results |
| --- | --- | --- | --- | --- | --- | --- | --- | --- | --- | --- | --- | --- | --- | --- | --- | --- | --- | --- | --- | --- | --- |
| CC(C(=O)NNC(=O)NC(c1ccccc1)c1ccccc1)c1cccc(Cc2ccccc2)c1 (centres undefined) | inactive | inactive | inactive | 2 | inactive | inactive | 2 | inactive | inactive | 5.40 | inactive | 2 | inactive | 4.72 | inactive | 4.29 | inactive | 4 | inactive | 4.82 | pIC50 [21]: 5.30; Activity [22]: 9%; inhibition [23]: inactive; Ratio IC50 [24]: 2; inhibition [25]: inactive; Ratio IC50 [26]: 2; pIC50 [27]: 5.10; inhibition [28]: inactive; inhibition [29]: inactive; pIC50 [30]: 4.96; pIC50 [31]: 5.30; inhibition [32]: 96%; Ratio IC50 [33]: 2; inhibition [34]: inactive; inhibition [35]: 88%; inhibition [36]: inactive; inhibition [37]: inactive |
| CC(C(=O)NNC(=O)NC(c1ccccc1)c1ccccc1)c1cccc(Oc2ccccc2)c1 (centres undefined) | inactive | inactive | inactive | 2 | inactive | inactive | 2 | inactive | inactive | 5.52 | inactive | 2 | inactive | 4.82 | inactive | 4.22 | inactive | 2 | inactive | 4.96 | pIC50 [21]: 5.15; Activity [22]: 4%; inhibition [23]: inactive; Ratio IC50 [24]: 2; inhibition [25]: inactive; Ratio IC50 [26]: 2; pIC50 [27]: 5.30; inhibition [28]: inactive; inhibition [29]: inactive; pIC50 [30]: 5.00; pIC50 [31]: 5.24; inhibition [32]: 81%; Ratio IC50 [33]: 2; inhibition [34]: inactive; inhibition [35]: 99%; inhibition [36]: inactive; inhibition [37]: inactive |
